Assay results from ChEMBL document CHEMBL1156833, “The discovery of MK-0674, an orally bioavailable cathepsin K inhibitor” (Bioorg Med Chem Lett, 2010).

Biological target: Cathepsin K (Homo sapiens, UniProt P43235)
Experiment: Inhibition of humanized rabbit cathepsin K
Conditions: not given

SMILES | IC50
CC(C)(F)C[C@H](N[C@@H](c1ccc(-c2ccc(C3(O)CC3)cn2)cc1)C(F)(F)F)C(=O)NC1(C#N)CC1 | 0.3 nM
CC(C)(F)C[C@H](N[C@@H](c1ccc(-c2ccc3ncccc3c2)cc1)C(F)(F)F)C(=O)NC1(C#N)CC1 | 0.4 nM
CC(C)(F)C[C@H](N[C@@H](c1ccc(-c2ccc(C3(C(N)=O)CC3)cn2)cc1)C(F)(F)F)C(=O)NC1(C#N)CC1 | 0.5 nM
CC(C)(F)C[C@H](N[C@@H](c1ccc(-c2ccc(S(C)(=O)=O)nc2)cc1)C(F)(F)F)C(=O)NC1(C#N)CC1 | 2.6 nM

The next compounds have a lower IC50 than those just listed; values first:

IC50 | SMILES
0.2 nM | C[C@H](C(N)=O)c1ccc(-c2ccc([C@H](N[C@@H](CC(C)(C)F)C(=O)NC3(C#N)CC3)C(F)(F)F)cc2)cc1
0.2 nM | CC(C)(F)C[C@H](N[C@@H](c1ccc(-c2ccc(C3(C(N)=O)CC3)cc2)cc1)C(F)(F)F)C(=O)NC1(C#N)CC1
0.2 nM | CC(C)(F)C[C@H](N[C@@H](c1ccc(-c2ccc(S(C)(=O)=O)cc2)cc1)C(F)(F)F)C(=O)NC1(C#N)CC1 [ODANACATIB]
0.2 nM | CC(C)(F)C[C@H](N[C@@H](c1ccc(-c2ccc(C(C)(C)O)cc2)cc1)C(F)(F)F)C(=O)NC1(C#N)CC1

Species: Homo sapiens
Experiment: Selectivity ratio of IC50 for human cathepsin S to IC50 for humanized rabbit cathepsin K
Conditions: not given

SMILES | Ratio IC50
CC(C)(F)C[C@H](N[C@@H](c1ccc(-c2ccc(C3(O)CC3)cn2)cc1)C(F)(F)F)C(=O)NC1(C#N)CC1 | 210
CC(C)(F)C[C@H](N[C@@H](c1ccc(-c2ccc3ncccc3c2)cc1)C(F)(F)F)C(=O)NC1(C#N)CC1 | 44
CC(C)(F)C[C@H](N[C@@H](c1ccc(-c2ccc(C3(C(N)=O)CC3)cn2)cc1)C(F)(F)F)C(=O)NC1(C#N)CC1 | 849
CC(C)(F)C[C@H](N[C@@H](c1ccc(-c2ccc(S(C)(=O)=O)nc2)cc1)C(F)(F)F)C(=O)NC1(C#N)CC1 | 28

The next lines start with the values.

Ratio IC50 | SMILES
693 | C[C@H](C(N)=O)c1ccc(-c2ccc([C@H](N[C@@H](CC(C)(C)F)C(=O)NC3(C#N)CC3)C(F)(F)F)cc2)cc1
766 | CC(C)(F)C[C@H](N[C@@H](c1ccc(-c2ccc(C3(C(N)=O)CC3)cc2)cc1)C(F)(F)F)C(=O)NC1(C#N)CC1
300 | CC(C)(F)C[C@H](N[C@@H](c1ccc(-c2ccc(S(C)(=O)=O)cc2)cc1)C(F)(F)F)C(=O)NC1(C#N)CC1 [ODANACATIB]
715 | CC(C)(F)C[C@H](N[C@@H](c1ccc(-c2ccc(C(C)(C)O)cc2)cc1)C(F)(F)F)C(=O)NC1(C#N)CC1

Species: Homo sapiens
Experiment: Selectivity ratio of IC50 for human cathepsin L to IC50 for humanized rabbit cathepsin K
Conditions: not given

SMILES | Ratio IC50
CC(C)(F)C[C@H](N[C@@H](c1ccc(-c2ccc(C3(O)CC3)cn2)cc1)C(F)(F)F)C(=O)NC1(C#N)CC1 | 18000
CC(C)(F)C[C@H](N[C@@H](c1ccc(-c2ccc3ncccc3c2)cc1)C(F)(F)F)C(=O)NC1(C#N)CC1 | 6020
CC(C)(F)C[C@H](N[C@@H](c1ccc(-c2ccc(C3(C(N)=O)CC3)cn2)cc1)C(F)(F)F)C(=O)NC1(C#N)CC1 | 3700
CC(C)(F)C[C@H](N[C@@H](c1ccc(-c2ccc(S(C)(=O)=O)nc2)cc1)C(F)(F)F)C(=O)NC1(C#N)CC1 | 1300

Second part, the compound after the results:

Ratio IC50 | SMILES
21300 | C[C@H](C(N)=O)c1ccc(-c2ccc([C@H](N[C@@H](CC(C)(C)F)C(=O)NC3(C#N)CC3)C(F)(F)F)cc2)cc1
11100 | CC(C)(F)C[C@H](N[C@@H](c1ccc(-c2ccc(C3(C(N)=O)CC3)cc2)cc1)C(F)(F)F)C(=O)NC1(C#N)CC1
15000 | CC(C)(F)C[C@H](N[C@@H](c1ccc(-c2ccc(S(C)(=O)=O)cc2)cc1)C(F)(F)F)C(=O)NC1(C#N)CC1 [ODANACATIB]
28900 | CC(C)(F)C[C@H](N[C@@H](c1ccc(-c2ccc(C(C)(C)O)cc2)cc1)C(F)(F)F)C(=O)NC1(C#N)CC1

Tested on: not listed separately
Experiment: Decrease in bone resorption assessed as corrected bone resorption measured as ratio of bone resorption IC50 x humanized rabbit cathepsin K IC50 to rabbit cathepsin K IC50 equation
Format: functional, tissue-based, Bone element
Conditions: not given

SMILES | IC50
CC(C)(F)C[C@H](N[C@@H](c1ccc(-c2ccc3ncccc3c2)cc1)C(F)(F)F)C(=O)NC1(C#N)CC1 | 8 nM
CC(C)(F)C[C@H](N[C@@H](c1ccc(-c2ccc(C3(C(N)=O)CC3)cn2)cc1)C(F)(F)F)C(=O)NC1(C#N)CC1 | 35 nM
CC(C)(F)C[C@H](N[C@@H](c1ccc(-c2ccc(S(C)(=O)=O)nc2)cc1)C(F)(F)F)C(=O)NC1(C#N)CC1 | 8 nM

The next lines start with the values.

IC50 | SMILES
35 nM | C[C@H](C(N)=O)c1ccc(-c2ccc([C@H](N[C@@H](CC(C)(C)F)C(=O)NC3(C#N)CC3)C(F)(F)F)cc2)cc1
12 nM | CC(C)(F)C[C@H](N[C@@H](c1ccc(-c2ccc(C3(C(N)=O)CC3)cc2)cc1)C(F)(F)F)C(=O)NC1(C#N)CC1
5 nM | CC(C)(F)C[C@H](N[C@@H](c1ccc(-c2ccc(S(C)(=O)=O)cc2)cc1)C(F)(F)F)C(=O)NC1(C#N)CC1 [ODANACATIB]
10 nM | CC(C)(F)C[C@H](N[C@@H](c1ccc(-c2ccc(C(C)(C)O)cc2)cc1)C(F)(F)F)C(=O)NC1(C#N)CC1

Tested on: not listed separately
Experiment: Oral bioavailability in rat
Format: ADME, organism-based
Conditions: in vivo
Method in brief: (§1)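 Pharmacokinetics in rats, rabbits and rhesus monkeys after oral dosing in 1% methocel vehicle. Half-life and oral bioavailability were derived from the plasma profiles.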

bioavailability | SMILES
7% | CC(C)(F)C[C@H](N[C@@H](c1ccc(-c2ccc(C3(O)CC3)cn2)cc1)C(F)(F)F)C(=O)NC1(C#N)CC1
8% | CC(C)(F)C[C@H](N[C@@H](c1ccc(-c2ccc(C3(C(N)=O)CC3)cc2)cc1)C(F)(F)F)C(=O)NC1(C#N)CC1
24% | CC(C)(F)C[C@H](N[C@@H](c1ccc(-c2ccc(C(C)(C)O)cc2)cc1)C(F)(F)F)C(=O)NC1(C#N)CC1

Species: Homo sapiens
Experiment: Selectivity ratio of IC50 for human cathepsin B to IC50 for humanized rabbit cathepsin K
Conditions: not given

SMILES | Ratio IC50
CC(C)(F)C[C@H](N[C@@H](c1ccc(-c2ccc(C3(O)CC3)cn2)cc1)C(F)(F)F)C(=O)NC1(C#N)CC1 | 3640
CC(C)(F)C[C@H](N[C@@H](c1ccc(-c2ccc3ncccc3c2)cc1)C(F)(F)F)C(=O)NC1(C#N)CC1 | 3000
CC(C)(F)C[C@H](N[C@@H](c1ccc(-c2ccc(C3(C(N)=O)CC3)cn2)cc1)C(F)(F)F)C(=O)NC1(C#N)CC1 | 3920
CC(C)(F)C[C@H](N[C@@H](c1ccc(-c2ccc(S(C)(=O)=O)nc2)cc1)C(F)(F)F)C(=O)NC1(C#N)CC1 | 725

Now from value to compound:

Ratio IC50 | SMILES
1440 | C[C@H](C(N)=O)c1ccc(-c2ccc([C@H](N[C@@H](CC(C)(C)F)C(=O)NC3(C#N)CC3)C(F)(F)F)cc2)cc1
1560 | CC(C)(F)C[C@H](N[C@@H](c1ccc(-c2ccc(C3(C(N)=O)CC3)cc2)cc1)C(F)(F)F)C(=O)NC1(C#N)CC1
5170 | CC(C)(F)C[C@H](N[C@@H](c1ccc(-c2ccc(S(C)(=O)=O)cc2)cc1)C(F)(F)F)C(=O)NC1(C#N)CC1 [ODANACATIB]
2200 | CC(C)(F)C[C@H](N[C@@H](c1ccc(-c2ccc(C(C)(C)O)cc2)cc1)C(F)(F)F)C(=O)NC1(C#N)CC1

Tested on: not listed separately
Experiment: Oral bioavailability in squirrel monkey
Format: ADME, organism-based
Conditions: saimiri, in vivo

bioavailability | SMILES
5% | CC(C)(F)C[C@H](N[C@@H](c1ccc(-c2ccc(C3(C(N)=O)CC3)cc2)cc1)C(F)(F)F)C(=O)NC1(C#N)CC1

Tested on: not listed separately
Experiment: Half life in po dosed rat
Format: ADME, organism-based
Conditions: in vivo
Method in brief: as §1

half-life | SMILES
< 1 h | CC(C)(F)C[C@H](N[C@@H](c1ccc(-c2ccc(C(C)(C)O)cc2)cc1)C(F)(F)F)C(=O)NC1(C#N)CC1

Species: Homo sapiens
Experiment: Selectivity ratio of IC50 for human cathepsin F to IC50 for humanized rabbit cathepsin K
Conditions: not given

SMILES | Ratio IC50
CC(C)(F)C[C@H](N[C@@H](c1ccc(-c2ccc(C3(O)CC3)cn2)cc1)C(F)(F)F)C(=O)NC1(C#N)CC1 | 2760
CC(C)(F)C[C@H](N[C@@H](c1ccc(-c2ccc(C3(C(N)=O)CC3)cn2)cc1)C(F)(F)F)C(=O)NC1(C#N)CC1 | 3440

Continued, values first:

Ratio IC50 | SMILES
3590 | C[C@H](C(N)=O)c1ccc(-c2ccc([C@H](N[C@@H](CC(C)(C)F)C(=O)NC3(C#N)CC3)C(F)(F)F)cc2)cc1
2380 | CC(C)(F)C[C@H](N[C@@H](c1ccc(-c2ccc(C3(C(N)=O)CC3)cc2)cc1)C(F)(F)F)C(=O)NC1(C#N)CC1
3230 | CC(C)(F)C[C@H](N[C@@H](c1ccc(-c2ccc(S(C)(=O)=O)cc2)cc1)C(F)(F)F)C(=O)NC1(C#N)CC1 [ODANACATIB]
2410 | CC(C)(F)C[C@H](N[C@@H](c1ccc(-c2ccc(C(C)(C)O)cc2)cc1)C(F)(F)F)C(=O)NC1(C#N)CC1
